In ChEMBL document CHEMBL4020721 (Eur J Med Chem, 2017):

How the values were obtained:
Cytochrome P450 2C19 = Cytochrome P450 2C19 (Homo sapiens, UniProt P33261); assay: (§1) Reversible inhibition of CYP2C19 in human liver microsomes at 10 uM after 20 mins in presence of NADPH by LC-MS/MS analysis; type: ADME; conditions: microsomes, 20 min, 10 µM
CYP2C9 [1] = target: T1, CYP2C9 (Homo sapiens, UniProt P11712); assay: Time dependent irreversible inhibition of CYP2C9 in human liver microsomes at 10 uM preincubated with compound followed by NADPH addition by LC-MS/MS analysis; type: ADME; conditions: liver microsomes
Method in brief: (§2)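 HLM (0.2 mg/ml) with 10 µM compound were preincubated 0, 5, 10 or 20 min at 37°C with 1 mM NADPH or PBS. Substrate cocktail (halved concentrations) plus NADPH was then added for 10 min. Metabolites were measured by LC-MS/MS. Kobs is the slope of relative activity versus preincubation time.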

NCI-H1993 = assay: Growth inhibition of human NCI-H1993 cells after 72 hrs by CCK-8 assay; type: functional, cell-based; conditions: Homo sapiens, NCI-H1993, 72 h
SNU-5 = assay: Growth inhibition of human SNU5 cells after 72 hrs by CCK-8 assay; type: functional, cell-based; conditions: Homo sapiens, SNU-5, 72 h
[2] = Intrinsic clearance in rat liver microsomes assessed per mg protein at 1 uM preincubated for 5 mins followed by NADPH addition measured after 5 to 30 mins by LC-MS/MS analysis; type: ADME, microsome; conditions: read-out: CLH
Method in brief: (§3)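 Microsomes (0.5 mg/ml) with 1 µM compound were preincubated 5 min at 37°C in 100 mM phosphate buffer pH 7.4, then started with 1 mM NADPH. Samples were taken at 0, 5, 10 and 30 min, quenched with acetonitrile/tinidazole and run by LC-MS/MS. CLint = k / microsomal protein concentration. Midazolam was the positive control.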

[3] = Drug recovery in human liver microsomes at 1 uM measured after 30 mins by LC-MS/MS analysis; type: ADME, microsome; conditions: liver microsomes, read-out: Drug recovery
Method in brief: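 Liver microsomes (0.5 mg/ml) were incubated with 1 µM compound at 37°C in 100 mM phosphate buffer pH 7.4 without NADPH for 30 min. Reactions were quenched with acetonitrile/tinidazole internal standard and analysed by LC-MS/MS. Recovery (%) was taken from the compound/internal standard peak area ratio.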

[4] = Drug recovery in rat liver microsomes at 1 uM measured after 30 mins by LC-MS/MS analysis; type: ADME, microsome; conditions: liver microsomes, read-out: Drug recovery
Cytochrome P450 2C9 = Cytochrome P450 2C9 (Homo sapiens, UniProt P11712); assay: (§4) Reversible inhibition of CYP2C9 in human liver microsomes at 10 uM after 20 mins by in presence of NADPH LC-MS/MS analysis; type: ADME; conditions: microsomes, 20 min, 10 µM
CYP2C19 [5] = target: T2, CYP2C19 (Homo sapiens, UniProt P33261); assay: Time dependent irreversible inhibition of CYP2C19 in human liver microsomes at 10 uM preincubated with compound followed by NADPH addition by LC-MS/MS analysis; type: ADME; method in brief: as §2
CYP3A4 [6] = target: T3, CYP3A4 (Homo sapiens, UniProt P08684); assay: (§5) Time dependent irreversible inhibition of CYP3A4 in human liver microsomes at 10 uM preincubated with compound followed by NADPH addition by LC-MS/MS analysis; type: ADME; conditions: liver microsomes; method in brief: as §2
CYP2D6 [7] = target: T4, CYP2D6 (Homo sapiens, UniProt P10635); assay: Time dependent irreversible inhibition of CYP2D6 in human liver microsomes at 10 uM preincubated with compound followed by NADPH addition by LC-MS/MS analysis; type: ADME; conditions: liver microsomes; method in brief: as §2
CYP1A2 [8] = target: T5, CYP1A2 (Homo sapiens, UniProt P05177); assay: Time dependent irreversible inhibition of CYP1A2 in human liver microsomes at 10 uM preincubated with compound followed by NADPH addition by LC-MS/MS analysis; type: ADME; conditions: liver microsomes; method in brief: as §2
T5 sequence (P05177 whole entry): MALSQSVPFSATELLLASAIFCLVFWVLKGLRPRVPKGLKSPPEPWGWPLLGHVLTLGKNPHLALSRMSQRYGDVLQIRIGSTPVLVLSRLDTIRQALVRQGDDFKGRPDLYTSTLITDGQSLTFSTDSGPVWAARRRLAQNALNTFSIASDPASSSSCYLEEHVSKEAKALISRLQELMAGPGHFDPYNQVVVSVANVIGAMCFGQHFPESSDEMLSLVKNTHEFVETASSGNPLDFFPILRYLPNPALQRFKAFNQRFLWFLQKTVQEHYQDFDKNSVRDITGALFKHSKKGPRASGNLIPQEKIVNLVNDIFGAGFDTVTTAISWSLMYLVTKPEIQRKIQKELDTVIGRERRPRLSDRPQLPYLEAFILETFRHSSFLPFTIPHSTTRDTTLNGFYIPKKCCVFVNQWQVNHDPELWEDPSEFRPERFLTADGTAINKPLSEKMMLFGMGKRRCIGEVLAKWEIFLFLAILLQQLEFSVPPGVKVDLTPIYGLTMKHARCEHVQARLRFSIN

[9] = Drug recovery in monkey liver microsomes at 1 uM measured after 30 mins by LC-MS/MS analysis
[10] = Intrinsic clearance in monkey liver microsomes assessed per mg protein at 1 uM preincubated for 5 mins followed by NADPH addition measured after 5 to 30 mins by LC-MS/MS analysis; conditions: for microsomal CLint at 1 µM: liver microsomes, read-out: CLH
[11] = Intrinsic clearance in human liver microsomes assessed per mg protein at 1 uM preincubated for 5 mins followed by NADPH addition measured after 5 to 30 mins by LC-MS/MS analysis; type: ADME, microsome; conditions: read-out: CLH; method in brief: as §3
Cytochrome P450 3A4 [12] = target: T6, Cytochrome P450 3A4 (Homo sapiens, UniProt P08684); assay: (§6) Reversible inhibition of CYP3A4 in human liver microsomes at 10 uM after 20 mins in presence of NADPH by LC-MS/MS analysis; type: ADME; conditions: microsomes, 20 min, 10 µM
[13] = target: Hepatocyte growth factor receptor (Homo sapiens, UniProt P08581); assay: Inhibition of c-MET (unknown origin) using TK substrate-biotin peptide as substrate preincubated for 5 to 10 mins followed by ATP addition measured after 30 mins by HTRF assay
Cytochrome P450 3A4 [14] = target: T6, Cytochrome P450 3A4; assay: as §5; type: ADME; conditions: microsomes, 10 µM; method in brief: as §2
CYP2C19 [15] = target: T2, CYP2C19; assay: as §1; type: ADME; conditions: liver microsomes
CYP2C9 [16] = target: T1, CYP2C9; assay: as §4; type: ADME; conditions: liver microsomes
CYP3A4 [17] = target: T3, CYP3A4; assay: as §6; type: ADME; conditions: liver microsomes
CYP2D6 [18] = target: T4, CYP2D6; assay: Reversible inhibition of CYP2D6 in human liver microsomes at 10 uM after 20 mins in presence of NADPH by LC-MS/MS analysis; type: ADME; conditions: liver microsomes
CYP1A2 [19] = target: T5, CYP1A2; assay: Reversible inhibition of CYP1A2 in human liver microsomes at 10 uM after 20 mins in presence of NADPH by LC-MS/MS analysis; type: ADME

T3 sequence (P08684 whole entry): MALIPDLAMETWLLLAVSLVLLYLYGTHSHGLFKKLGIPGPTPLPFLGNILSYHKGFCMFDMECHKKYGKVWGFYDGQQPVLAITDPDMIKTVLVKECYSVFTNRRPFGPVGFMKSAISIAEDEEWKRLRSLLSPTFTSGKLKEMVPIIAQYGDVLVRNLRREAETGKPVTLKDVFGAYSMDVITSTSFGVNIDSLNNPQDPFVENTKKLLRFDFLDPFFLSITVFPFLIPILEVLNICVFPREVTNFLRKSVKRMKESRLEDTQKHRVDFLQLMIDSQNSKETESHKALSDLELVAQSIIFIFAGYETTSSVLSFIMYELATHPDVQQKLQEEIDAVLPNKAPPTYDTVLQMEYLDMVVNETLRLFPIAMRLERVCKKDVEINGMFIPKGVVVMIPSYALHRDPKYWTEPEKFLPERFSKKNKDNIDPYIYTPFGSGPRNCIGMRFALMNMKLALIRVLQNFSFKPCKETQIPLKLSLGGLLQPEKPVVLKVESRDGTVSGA
T6 sequence (P08684 whole entry): as above
T1 sequence (P11712 whole entry): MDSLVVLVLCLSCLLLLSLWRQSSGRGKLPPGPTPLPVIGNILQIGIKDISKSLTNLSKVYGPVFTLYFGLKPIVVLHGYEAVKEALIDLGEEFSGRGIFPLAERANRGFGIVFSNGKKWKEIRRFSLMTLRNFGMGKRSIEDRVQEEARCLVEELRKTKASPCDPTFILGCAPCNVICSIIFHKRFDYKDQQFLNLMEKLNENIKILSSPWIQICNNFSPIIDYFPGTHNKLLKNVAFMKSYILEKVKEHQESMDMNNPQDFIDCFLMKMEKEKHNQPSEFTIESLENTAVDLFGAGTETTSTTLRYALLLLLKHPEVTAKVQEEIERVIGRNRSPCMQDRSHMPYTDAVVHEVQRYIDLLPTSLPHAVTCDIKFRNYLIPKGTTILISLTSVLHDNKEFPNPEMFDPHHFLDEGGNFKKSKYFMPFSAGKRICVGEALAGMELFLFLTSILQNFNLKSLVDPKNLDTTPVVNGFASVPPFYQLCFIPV
Chain of Cytochrome P450 2C9 (P11712 whole entry): as above
Chain of Cytochrome P450 2C19 (P33261 whole entry): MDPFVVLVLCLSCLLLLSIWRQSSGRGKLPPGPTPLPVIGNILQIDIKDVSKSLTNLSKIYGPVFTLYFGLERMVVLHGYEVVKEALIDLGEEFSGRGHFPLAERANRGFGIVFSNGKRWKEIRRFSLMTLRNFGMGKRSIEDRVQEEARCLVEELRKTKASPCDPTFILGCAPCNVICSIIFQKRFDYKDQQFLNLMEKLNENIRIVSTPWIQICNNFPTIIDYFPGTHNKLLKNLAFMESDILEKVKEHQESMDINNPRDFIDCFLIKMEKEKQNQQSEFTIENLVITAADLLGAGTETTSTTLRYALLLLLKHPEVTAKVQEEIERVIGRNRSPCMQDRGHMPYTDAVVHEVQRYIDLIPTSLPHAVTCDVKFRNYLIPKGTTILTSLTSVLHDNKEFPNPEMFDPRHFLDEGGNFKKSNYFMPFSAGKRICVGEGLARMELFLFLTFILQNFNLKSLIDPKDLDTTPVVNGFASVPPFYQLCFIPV
T2 sequence (P33261 whole entry): as above
T4 sequence (P10635 whole entry): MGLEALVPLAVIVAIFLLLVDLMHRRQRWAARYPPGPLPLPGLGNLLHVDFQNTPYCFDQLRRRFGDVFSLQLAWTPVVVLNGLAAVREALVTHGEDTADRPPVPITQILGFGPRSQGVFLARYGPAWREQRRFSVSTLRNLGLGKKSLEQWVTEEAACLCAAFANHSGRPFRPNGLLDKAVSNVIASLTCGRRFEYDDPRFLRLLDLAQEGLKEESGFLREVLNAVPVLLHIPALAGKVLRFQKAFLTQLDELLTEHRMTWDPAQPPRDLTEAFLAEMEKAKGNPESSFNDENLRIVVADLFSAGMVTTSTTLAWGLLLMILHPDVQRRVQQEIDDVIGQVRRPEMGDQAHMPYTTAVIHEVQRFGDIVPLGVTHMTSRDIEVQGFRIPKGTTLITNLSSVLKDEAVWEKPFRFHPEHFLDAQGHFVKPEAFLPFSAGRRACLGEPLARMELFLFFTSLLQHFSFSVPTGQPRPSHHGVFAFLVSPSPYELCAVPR
Chain of Hepatocyte growth factor receptor (P08581 whole entry): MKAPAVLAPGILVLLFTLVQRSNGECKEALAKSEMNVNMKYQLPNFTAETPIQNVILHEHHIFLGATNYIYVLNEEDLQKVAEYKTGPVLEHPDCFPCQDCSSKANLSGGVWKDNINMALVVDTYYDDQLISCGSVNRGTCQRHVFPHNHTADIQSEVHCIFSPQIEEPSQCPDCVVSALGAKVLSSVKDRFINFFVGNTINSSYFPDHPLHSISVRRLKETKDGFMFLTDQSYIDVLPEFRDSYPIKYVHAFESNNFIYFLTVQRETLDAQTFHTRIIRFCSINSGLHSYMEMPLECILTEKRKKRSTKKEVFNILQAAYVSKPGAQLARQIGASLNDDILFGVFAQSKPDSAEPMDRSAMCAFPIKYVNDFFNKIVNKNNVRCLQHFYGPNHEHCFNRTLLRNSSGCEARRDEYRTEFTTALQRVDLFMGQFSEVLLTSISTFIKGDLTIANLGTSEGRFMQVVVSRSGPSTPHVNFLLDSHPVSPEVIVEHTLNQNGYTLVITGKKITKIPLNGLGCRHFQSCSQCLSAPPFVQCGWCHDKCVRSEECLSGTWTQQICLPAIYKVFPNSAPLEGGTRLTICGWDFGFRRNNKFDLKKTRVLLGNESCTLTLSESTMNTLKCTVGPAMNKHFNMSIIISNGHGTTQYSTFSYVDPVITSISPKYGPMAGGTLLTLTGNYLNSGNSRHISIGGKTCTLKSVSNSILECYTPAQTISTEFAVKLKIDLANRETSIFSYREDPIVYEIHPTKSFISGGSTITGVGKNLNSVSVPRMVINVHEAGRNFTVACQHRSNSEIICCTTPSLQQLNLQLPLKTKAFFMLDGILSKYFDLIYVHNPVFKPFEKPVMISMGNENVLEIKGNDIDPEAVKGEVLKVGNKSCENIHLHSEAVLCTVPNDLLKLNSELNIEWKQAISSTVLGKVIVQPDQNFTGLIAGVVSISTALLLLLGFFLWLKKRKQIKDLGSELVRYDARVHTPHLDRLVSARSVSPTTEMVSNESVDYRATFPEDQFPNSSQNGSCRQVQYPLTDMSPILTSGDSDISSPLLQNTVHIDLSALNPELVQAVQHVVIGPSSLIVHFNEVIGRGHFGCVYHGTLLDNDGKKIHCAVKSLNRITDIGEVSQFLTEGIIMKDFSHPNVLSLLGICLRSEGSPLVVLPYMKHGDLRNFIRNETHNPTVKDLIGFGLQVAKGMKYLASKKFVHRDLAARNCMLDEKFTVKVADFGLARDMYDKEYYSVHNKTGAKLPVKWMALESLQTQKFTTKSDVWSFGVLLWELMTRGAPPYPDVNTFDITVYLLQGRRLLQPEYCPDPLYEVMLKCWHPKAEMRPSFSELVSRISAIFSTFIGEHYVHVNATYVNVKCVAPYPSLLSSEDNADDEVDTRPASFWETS

inhibition at 10 µM (CYP2C9 [1]) [%] | IC50 (NCI-H1993) [nM] | IC50 (SNU-5) [nM] | microsomal CLint at 1 µM [2] [µL/min/mg] | remaining at 0.5 h, 1 µM [3] [%] | remaining at 0.5 h, 1 µM [4] [%] | inhibition at 10 µM (CYP2C19 [5]) [%] | inhibition at 10 µM (CYP3A4 [6]) [%] | inhibition at 10 µM (CYP2D6 [7]) [%] | inhibition at 10 µM (CYP1A2 [8]) [%] | remaining at 0.5 h, 1 µM [9] [%] | microsomal CLint at 1 µM [10] [µL/min/mg] | microsomal CLint at 1 µM [11] [µL/min/mg] | Structure (SMILES) | other results
< 50 | 0.2 | 1.8 | 6 | 105 | 104 | < 50 | < 50 | < 50 | < 50 | 108 | 16 |  | CC(c1ccc2ncc(-c3cnn(C)c3)cc2c1)n1nnc2ncc(-c3cnn(CCO)c3)nc21 (stereo unspecified) | inhibition (INH) (Cytochrome P450 2C19): Active; inhibition (INH) (Cytochrome P450 2C9): Active
 | 3.5 | 7.2 |  |  |  |  |  |  |  |  |  |  | CC(c1c(F)cc2ncc(-c3ccc(F)cc3)cc2c1F)n1nnc2ncc(-c3ccncc3)nc21 (stereo unspecified) | 
 | 4.2 | 3.7 | 57 | 104 | 97 |  |  |  |  | 93 | 119 | 15 | CNC(=O)c1ccc(-c2cnc3nnn(C(C)c4ccc5ncc(-c6ccc(F)cc6)cc5c4)c3n2)cc1F (stereo unspecified) | 
 | 8.7 | 7 | 56 | 105 | 91 |  |  |  |  | 97 | 65 | 14 | CC(c1ccc2ncc(-c3ccc(F)cc3)cc2c1)n1nnc2ncc(-c3ccncc3)nc21 (stereo unspecified) | 
< 50 | 3.2 | 2.5 | 55 | 113 | 106 | < 50 | < 50 | < 50 | < 50 | 103 | 49 | 4 | CC(c1cc2cc(-c3cnn(C)c3)cnc2cc1F)n1nnc2ncc(-c3ccncc3)nc21 (stereo unspecified) | inhibition (INH) (Cytochrome P450 2C19): Active; inhibition (INH) (Cytochrome P450 2C9): Active; inhibition (INH) (Cytochrome P450 3A4 [12]): Active
< 50 | 0.9 | 1.2 | 61 | 104 | 94 | < 50 | < 50 | < 50 | < 50 | 90 | 78 | 22 | CC(c1ccc2ncc(-c3cnn(C)c3)cc2c1)n1nnc2ncc(-c3ccncc3)nc21 (stereo unspecified) | inhibition (INH) (Cytochrome P450 3A4 [12]): Active
 |  |  |  |  |  |  |  |  |  |  |  |  | CC(c1ccc2nc(-c3cnn(C)c3)ccc2c1)n1nnc2ncc(-c3cnn(C)c3)nc21 (stereo unspecified) | IC50 [13]: > 100 nM
 |  |  | 49 | 92 | 79 |  |  |  |  | 1 |  | 8 | C[C@@H](c1cc2cccnc2cc1F)n1cnc2ncc(-c3cnn(C)c3)nc21 | CLH ([10]; microsomes, 1 µM): Nd(Unstable)
< 50 | 0.8 | 1.3 | 20 | 98 | 97 | < 50 | < 50 | < 50 | < 50 | 102 | 43 | 8 | CC(c1c(F)cc2ncc(-c3cnn(C)c3)cc2c1F)n1nnc2ncc(-c3cnn(CCO)c3)nc21 (stereo unspecified) | inhibition (INH) (Cytochrome P450 2C19): Active; inhibition (INH) (Cytochrome P450 2C9): Active
< 50 |  | 0.9 | 48 | 92 | 95 | < 50 | < 50 | < 50 | < 50 | 95 | 187 | 5 | CNC(=O)c1ccc(-c2cnc3nnn(C(C)c4c(F)cc5ncc(-c6cnn(C)c6)cc5c4F)c3n2)cc1F (stereo unspecified) | inhibition (INH) (Cytochrome P450 2C19): Active; inhibition (INH) (Cytochrome P450 2C9): Active
 | 0.8 | 1.3 | 22 | 91 | 94 |  |  |  |  | 75 | 86 | 17 | CC(c1c(F)cc2ncc(-c3cnn(C)c3)cc2c1F)n1nnc2ncc(-c3cnn(C)c3)nc21 (stereo unspecified) | inhibition (INH) (Cytochrome P450 2C19): Active; inhibition (INH) (Cytochrome P450 2C9): Active; TDI (Cytochrome P450 3A4 [14]): Active
 |  |  |  |  |  |  |  |  |  |  |  |  | CC(c1ccc2nc(-c3cnn(C)c3)ccc2c1)n1nnc2ncc(-c3ccc(N)cc3)nc21 (stereo unspecified) | IC50 [13]: > 100 nM
 | 3.6 | 6.8 |  |  |  |  |  |  |  |  |  |  | CC(c1cc2cc(-c3ccc(F)cc3)cnc2cc1F)n1nnc2ncc(-c3ccncc3)nc21 (stereo unspecified) | 
 | 1.2 | 2.2 | 28 | 105 | 97 |  |  |  |  | 109 | 112 | 16 | CC(c1ccc2ncc(-c3ccc(F)cc3)cc2c1)n1nnc2ncc(-c3cnn(C)c3)nc21 (stereo unspecified) | 
< 50 | 1.1 | 0.6 | 12 | 116 | 111 | < 50 | < 50 | < 50 | < 50 | 69 | 24 | 5 | CNC(=O)c1ccc(-c2cnc3nnn(C(C)c4cc5cc(-c6cnn(C)c6)cnc5cc4F)c3n2)cc1F (stereo unspecified) | inhibition at 20 min, 10 µM (CYP2C19 [15]): < 50%; inhibition at 20 min, 10 µM (CYP2C9 [16]): < 50%; inhibition at 20 min, 10 µM (CYP3A4 [17]): < 50%; inhibition at 20 min, 10 µM (CYP2D6 [18]): < 50%; inhibition at 20 min, 10 µM (CYP1A2 [19]): < 50%
 | 4.1 | 2 |  |  |  |  |  |  |  |  |  |  | CC(c1cc2cc(-c3ccc(F)cc3)cnc2cc1F)n1nnc2ncc(-c3cnn(C)c3)nc21 (stereo unspecified) | 
 | 2.6 | 2.2 |  |  |  |  |  |  |  |  |  |  | CC(c1c(F)cc2ncc(-c3ccc(F)cc3)cc2c1F)n1nnc2ncc(-c3cnn(C)c3)nc21 (stereo unspecified) | 
< 50 | 0.5 | 0.6 | 5 | 115 | 114 | < 50 | < 50 | < 50 | < 50 | 97 | 16 | 1 | CNC(=O)c1ccc(-c2cnc3nnn(C(C)c4ccc5ncc(-c6cnn(C)c6)cc5c4)c3n2)cc1F (stereo unspecified) | inhibition (INH) (Cytochrome P450 3A4 [12]): Active
